Bioassay records as filed in PubChem.
Jurkat NFkB inh = inhibitors of induced NF-kB luciferase reporter, primary screen, TCR NF-kB activation inhibitor project, cell-based, luminescence, uHTS; 330,000 compounds, 0.53% hits; Jurkat, PMA/ionomycin-induced NF-kB luciferase reporter; AID 435003, 2010; inhibition, % at 4 µM; in the data active = inhibition above about 50%
GalR3 antag = GalR3 antagonists in HEK293 cells, primary screen, cell-based, fluorescence readout; Galanin receptor type 3 (Homo sapiens), O60755; HEK293 GalR3-CNG cAMP membrane potential fluorescence; galR3 body fused to GalR1 C-terminus; inhibition, % at 3 µM; 360,000 compounds, 0.44% hits; AID 651719, 2012;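 active = inhibition above the screen-wide average plus 3 SD, cut at about 13% in these data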;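 note: forskolin and galanin both at EC90 stimulate the cells; cAMP rise reported by CNG channel membrane potential dye signal; 0% = forskolin plus galanin with DMSO and 100% = forskolin alone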
Target sequence (O60755 1-299 limits assumed): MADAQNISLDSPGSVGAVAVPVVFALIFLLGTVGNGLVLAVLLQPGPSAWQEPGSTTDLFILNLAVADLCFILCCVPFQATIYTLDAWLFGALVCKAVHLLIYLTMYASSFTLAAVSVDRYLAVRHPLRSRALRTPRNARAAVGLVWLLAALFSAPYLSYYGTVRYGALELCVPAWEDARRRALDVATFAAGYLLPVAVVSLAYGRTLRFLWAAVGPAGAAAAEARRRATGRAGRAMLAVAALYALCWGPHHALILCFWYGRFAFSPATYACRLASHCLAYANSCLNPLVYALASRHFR
697 NFkB inh = inhibitors of PMA/ionomycin-induced NF-kB reporter, 697 cells, primary screen, B-cell NF-kB inhibitor project, cell-based, luminescence, uHTS; 697 B-cell NF-kB luciferase reporter, 16 h; inhibition, % at 4 µM; 330,000 compounds, 0.33% hits; in the data active = inhibition above about 35%
JMJD2C inh = inhibitors of GASC-1 histone demethylase, primary screen, biochemical, fluorescence, DELFIA europium; Lysine-specific demethylase 4C (Homo sapiens), Q9H3R0; GST-JMJD2C(1-420) H3K9me3 demethylation; inhibition, % at 2.35 µM; 330,000 compounds, 0.069% hits;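 active = more than half of a compound's replicate wells show inhibition beyond 50%, single wells judged on their own value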;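 note: signal counts dimethyl H3K9 product captured on neutravidin plate; 0% = median of DMSO wells and 100% = 0.3 times that DMSO median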
Target sequence (Q9H3R0 1-420 limits assumed): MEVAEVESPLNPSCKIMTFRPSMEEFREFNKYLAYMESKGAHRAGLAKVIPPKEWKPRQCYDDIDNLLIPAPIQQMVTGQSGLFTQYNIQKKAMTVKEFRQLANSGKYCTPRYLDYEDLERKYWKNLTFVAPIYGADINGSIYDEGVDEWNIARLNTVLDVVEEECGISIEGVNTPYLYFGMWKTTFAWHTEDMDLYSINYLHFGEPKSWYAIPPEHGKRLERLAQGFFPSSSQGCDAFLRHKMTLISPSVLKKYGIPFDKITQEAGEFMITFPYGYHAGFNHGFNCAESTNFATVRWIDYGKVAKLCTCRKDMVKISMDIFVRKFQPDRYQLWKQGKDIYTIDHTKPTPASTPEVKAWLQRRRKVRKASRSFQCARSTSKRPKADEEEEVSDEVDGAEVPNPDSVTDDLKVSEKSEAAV
NR2E3 ag-1 = inhibitors of NR2E3-RetCOR corepressor binding, primary screen, NR2E3 agonist project, biochemical, TR-FRET, GST-NR2E3, biotin-RetCOR. 320,000 compounds, 0.12% hits. Photoreceptor-specific nuclear receptor (Homo sapiens), Q9Y5X4. AID 2300, 2010. inhibition of corepressor binding, % at 4.78 µM. 1536-well;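 active = percent inhibition above the cutoff of mean plus 3 SD of all tested compounds, set per screening campaign, cut at about 20% in these data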;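 note: 0% = DMSO wells and 100% = biotin wells as full block of FRET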
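Test system – NR2E3–RetCOR corepressor complex · Quantity – NR2E3 fusion 1.35 nM · Buffer or medium – Tris pH 7.5 · Incubation – Compound–protein incubation for 5 h at 4 °C · Technique – TR-FRET, Eu(K)-anti-GST donor, streptavidin-D2 acceptor, ex 340, em 617/671 nm · Evaluation – percent inhibition of 671/617 nm emission ratio versus biotin and DMSO controls · Plate – 1536-well format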
NR2E3 ag-2 = NR2E3 agonists in two-hybrid cells, primary screen, cell-based, luminescence, CHO-S, Gal4-NCOR/VP16-NR2E3; Photoreceptor-specific nuclear receptor (Homo sapiens), Q9Y5X4; luciferase; inhibition of corepressor binding, % at 3.98 µM; 360,000 compounds, 0.35% hits; AID 602229, 2012;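 active = inhibition above the mean of all tested compounds plus 3 SD, cut at about 70% in these data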;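 note: 0% = DMSO with NR2E3 transfected cells and 100% = cells lacking NR2E3 construct; higher means lower luciferase signal from less NR2E3 corepressor binding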
697 NFkB conf = PMA/ionomycin-induced NF-kB reporter inhibitors, 697 retest, confirmation, B-cell NF-kB inhibitor project, cell-based, luminescence, single concentration; 697 B-cell NF-kB luciferase, 16 h; 2,000 compounds, 35% hits; shares compounds with 697 NFkB inh; inhibition, % at 4 µM; in the data active = inhibition mostly above about 28%, no sharp cut-off; inactive = mostly below about 22%
Active calls of the source: *. Shown are actives, neighbours in structure and some others; about 1.5% of the full set was active somewhere.

`CC(=O)Nc1ccc(NC(=O)COC(=O)c2cc(S(=O)(=O)N3CCCC3)ccc2O)cc1` gave Jurkat NFkB inh 8.8, GalR3 antag -0.4, 697 NFkB inh 12.6, JMJD2C inh 2.0 and NR2E3 ag-2 -35.0.
CC1CC(=O)NN=C1c1cccs1 (configuration not stated) was read as Jurkat NFkB inh 3.7, GalR3 antag 6.9, 697 NFkB inh 1.6, JMJD2C inh -5.6, NR2E3 ag-1 4.2 and NR2E3 ag-2 -0.4.
For Cc1cc(C)nc(Sc2ccc([N+](=O)[O-])cc2[N+](=O)[O-])n1 the results were Jurkat NFkB inh -14.1, GalR3 antag 7.8, 697 NFkB inh 40.7*, JMJD2C inh 11.3, NR2E3 ag-1 0.6, NR2E3 ag-2 11.9 and 697 NFkB conf 29.3*.
Screening CCOc1ccccc1CNC(=O)c1cc2oc3ccccc3c2n1CC returned Jurkat NFkB inh -19.0, GalR3 antag -5.7, 697 NFkB inh -279.9, JMJD2C inh -4.9, NR2E3 ag-1 -2.4, NR2E3 ag-2 -29.2 and 697 NFkB conf -96.8.
`CC(C)CNS(=O)(=O)c1cc2c3c(c1)CCC(=O)N3CCC2` gave Jurkat NFkB inh -14.8, GalR3 antag -6.2, 697 NFkB inh -42.6, JMJD2C inh -3.2, NR2E3 ag-1 5.6 and NR2E3 ag-2 -1.2.
`Cc1csc(SCC(=O)Nc2nc(-c3ccccc3)cs2)n1` gave Jurkat NFkB inh -28.8, GalR3 antag 4.0, 697 NFkB inh -27.1, JMJD2C inh 2.0, NR2E3 ag-1 0.6 and NR2E3 ag-2 -30.2.
Screening COc1cc2c(cc1N)-c1ccc(N)cc1C2 returned GalR3 antag -4.6 and NR2E3 ag-2 -26.1.
Cc1oc(C(C)(C)C)cc1C(=O)Nc1cccc(/C=C/C(=O)O)c1 was read as Jurkat NFkB inh -0.7, GalR3 antag 3.3, 697 NFkB inh 2.2, JMJD2C inh -4.1, NR2E3 ag-1 -0.6 and NR2E3 ag-2 -19.6.
O=C(NNC(=O)C12CC3CC(CC(C3)C1)C2)c1cccc(O)c1 was read as Jurkat NFkB inh 7.3, GalR3 antag -12.3, 697 NFkB inh 43.9*, JMJD2C inh 23.8, NR2E3 ag-1 0.1, NR2E3 ag-2 3.8 and 697 NFkB conf 45.4*.
Screening O=C(Nc1ccc2ccccc2c1)c1ccccc1O returned Jurkat NFkB inh -120.0, GalR3 antag -8.3, 697 NFkB inh -324.0, JMJD2C inh 4.2, NR2E3 ag-1 1.9, NR2E3 ag-2 -181.0 and 697 NFkB conf -458.9.
`CC(C)c1ccc(NC(=O)Nc2nc(C(N)COCc3ccccc3)cs2)cc1` (configuration not stated) gave GalR3 antag -2.2 and NR2E3 ag-2 4.7.
For COc1cccc(CNC(=O)c2cc3oc4ccccc4c3n2C)c1OC the results were Jurkat NFkB inh 9.7, GalR3 antag -0.8, 697 NFkB inh -378.0, JMJD2C inh 7.0, NR2E3 ag-1 1.6, NR2E3 ag-2 3.6 and 697 NFkB conf inactive.
`CC(C)C[C@H]1COc2cccc(N3CCSCC3)c2S(=O)(=O)N1` gave GalR3 antag -5.8 and NR2E3 ag-2 -0.6.
Screening CS(=O)(=O)c1ccc(Cl)c(NC(=O)C2CCCCN2S(=O)(=O)c2ccccc2)c1 (configuration not stated) returned Jurkat NFkB inh -13.9, GalR3 antag 1.4, 697 NFkB inh -7.1, JMJD2C inh 0.5, NR2E3 ag-1 0.6 and NR2E3 ag-2 1.5.
Screening COC(=O)c1[nH]c2ccc(C)cc2c1NC(=O)Nc1ccccc1OC returned Jurkat NFkB inh 9.0, GalR3 antag 2.2, 697 NFkB inh 35.7*, JMJD2C inh -9.9, NR2E3 ag-1 -0.1, NR2E3 ag-2 6.7 and 697 NFkB conf 25.9*.
For Cc1ccc2nc(Cl)c(/C=N/Nc3ccc(C(=O)O)cc3)cc2c1 the results were Jurkat NFkB inh -143.6, GalR3 antag 7.1, 697 NFkB inh -489.9, JMJD2C inh 1.7, NR2E3 ag-1 -4.0, NR2E3 ag-2 -21.5 and 697 NFkB conf -383.4.
Cc1ccc(NC(=O)Cn2c(O)c(N=NC(N)=S)c3ccccc32)cc1 was read as Jurkat NFkB inh -8.0, GalR3 antag -10.6, 697 NFkB inh 39.8*, JMJD2C inh 2.1, NR2E3 ag-1 2.9, NR2E3 ag-2 0.4 and 697 NFkB conf -1.2.
Screening CCOc1ccc(/C=N/NS(=O)(=O)c2ccc(C)cc2)cc1OC returned Jurkat NFkB inh -10.5, GalR3 antag -4.2, 697 NFkB inh -7.0, JMJD2C inh 6.1 and NR2E3 ag-2 8.0.
Screening COc1ccc2c(c1OC)C(=O)OC2Nc1nc2ccccc2s1 (configuration not stated) returned Jurkat NFkB inh -5.4, GalR3 antag -3.7, 697 NFkB inh 1.7, JMJD2C inh 4.7, NR2E3 ag-1 -2.9 and NR2E3 ag-2 -10.6.
Screening CCOP(=O)(OCC)C(C#N)=C1SCN(c2ccccc2)CS1 returned Jurkat NFkB inh 7.2, GalR3 antag -5.3, 697 NFkB inh -36.3, JMJD2C inh -8.0, NR2E3 ag-1 3.9 and NR2E3 ag-2 -13.5.
CCOC(=O)c1sc(=NC(=O)c2cccc(Br)c2)n(C)c1C was read as Jurkat NFkB inh -111.3, GalR3 antag -7.1, 697 NFkB inh -84.0, JMJD2C inh -5.2, NR2E3 ag-1 1.8 and NR2E3 ag-2 -37.8.
For CC1Cc2ccccc2N1S(=O)(=O)c1cnc(Cl)c(Cl)c1 (configuration not stated) the results were Jurkat NFkB inh -1.4, GalR3 antag -7.4, 697 NFkB inh 45.5*, JMJD2C inh 0.3, NR2E3 ag-1 0.5, NR2E3 ag-2 -9.0 and 697 NFkB conf 33.2*.
For CCOc1ccc2cc(C(=O)NCc3ccccc3)c(=N)oc2c1 the results were Jurkat NFkB inh -2.4, GalR3 antag -11.7, 697 NFkB inh -11.9, JMJD2C inh 45.6, NR2E3 ag-1 -0.6 and NR2E3 ag-2 -36.9.
For CCOc1ccc(NC(=O)CN(C)C(=O)c2ccc3c(c2)C(=O)N(CCC(C)C)C3=O)cc1OCC the results were Jurkat NFkB inh -2.6, GalR3 antag 0.8, 697 NFkB inh 16.6, JMJD2C inh 12.5, NR2E3 ag-1 0.8 and NR2E3 ag-2 8.8.
`CCOC(=O)N1CCN(C(=O)/C(=C/c2cccs2)NC(=O)c2ccc(OC)c(OC)c2)CC1` gave Jurkat NFkB inh -13.1, GalR3 antag -6.9, 697 NFkB inh 5.4, JMJD2C inh -3.7, NR2E3 ag-1 0.6 and NR2E3 ag-2 -3.3.
